Laboratory results published in ChEMBL document CHEMBL5303300, “EUbOPEN Chemogenomics Library - Multiplex” (2023).
“And” between values parts separate entries of the source, which are not always exact repeats. Equal entries are not always repeated.

Test system: Fibroblast
Test: Multiplex assay against human fibroblast
Assay type: toxicity, cell-based
Settings: number of replicates 2
Summary of the method: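 On a CQ1 microscope at 37°C and 5% CO2, live cells were imaged after compound addition. They had been stained at seeding with Hoechst33342, BioTracker Green Microtubule Cytoskeleton Dye, MitoTracker Red and Annexin V Alexa Fluor 680. CellPathfinder machine-learning gating assigned cells to Hoechst high-intensity objects or normal cells, normal cells to healthy, pyknosed or fragmented nuclei, and pyknosed cells to mitotic or apoptotic. Tubulin, mitochondrial-mass and membrane-permeability phenotypes are per cents of healthy-nucleus cells.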

[1] = 12 h, 1 µM, compound concentration 1 uM
[2] = 12 h, 10 µM, compound concentration 10 uM
[3] = 24 h, 1 µM, compound concentration 1 uM
[4] = 24 h, 10 µM, compound concentration 10 uM
[5] = 48 h, 1 µM, compound concentration 1 uM
[6] = 48 h, 10 µM, compound concentration 10 uM

CN[C@@H]1CC[C@@H](c2ccc(Cl)c(Cl)c2)c2ccccc21.Cl
Population Apoptotic (%) [1]: 43% and 37% | Population Fragmented Nuclei (%) [1]: 14% and 18% | Population Healthy Nuclei (%) [1]: 55% and 62% | Population Hoechst High Intensity Objects (%) [1]: 0% | Population Membrane Permeable-Phenotype (%) [1]: 12% and 9% | Population Mitochondria Different-Phenotype (%) [1]: 2% and 0% | Population Mitotic Cells (%) [1]: 56% and 62% | Population Normal (%) [1]: 100% and 99% | Population Pyknosed Nuclei (%) [1]: 29% and 19% | Population Tubulin-Different-Phenotype (%) [1]: 37% and 20% | Total Cell Count [1]: 194 | Population Apoptotic (%) [2]: 28% and 53% | Population Fragmented Nuclei (%) [2]: 17% and 15% | Population Healthy Nuclei (%) [2]: 56% and 55% | Population Hoechst High Intensity Objects (%) [2]: 0% | Population Membrane Permeable-Phenotype (%) [2]: 11% and 8% | Population Mitochondria Different-Phenotype (%) [2]: 10% and 14% | Population Mitotic Cells (%) [2]: 71% and 46% | Population Normal (%) [2]: 100% and 99% | Population Pyknosed Nuclei (%) [2]: 26% and 28% | Population Tubulin-Different-Phenotype (%) [2]: 82% and 77% | Population Apoptotic (%) [3]: 43% and 40% | Population Fragmented Nuclei (%) [3]: 16% and 17% | Population Healthy Nuclei (%) [3]: 57% and 65% | Population Hoechst High Intensity Objects (%) [3]: 0% and 1% | Population Membrane Permeable-Phenotype (%) [3]: 8% and 2% | Population Mitochondria Different-Phenotype (%) [3]: 1% and 4% | Population Mitotic Cells (%) [3]: 56% and 60% | Population Normal (%) [3]: 99% and 98% | Population Pyknosed Nuclei (%) [3]: 25% and 16% | Population Tubulin-Different-Phenotype (%) [3]: 39% and 19% | Population Apoptotic (%) [4]: 53% and 65% | Population Fragmented Nuclei (%) [4]: 13% and 15% | Population Healthy Nuclei (%) [4]: 56% and 53% | Population Hoechst High Intensity Objects (%) [4]: 0% | Population Membrane Permeable-Phenotype (%) [4]: 7% and 5% | Population Mitochondria Different-Phenotype (%) [4]: 29% and 49% | Population Mitotic Cells (%) [4]: 46% and 34% | Population Normal (%) [4]: 100% and 99% | Population Pyknosed Nuclei (%) [4]: 30% and 32% | Population Tubulin-Different-Phenotype (%) [4]: 89% and 88% | Total Cell Count [4]: 212 and 201 | Population Apoptotic (%) [5]: 78% and 55% | Population Fragmented Nuclei (%) [5]: 21% and 22% | Population Healthy Nuclei (%) [5]: 60% and 64% | Population Hoechst High Intensity Objects (%) [5]: 0% | Population Membrane Permeable-Phenotype (%) [5]: 2% and 3% | Population Mitochondria Different-Phenotype (%) [5]: 0% | Population Mitotic Cells (%) [5]: 21% and 44% | Population Normal (%) [5]: 99% | Population Pyknosed Nuclei (%) [5]: 17% and 12% | Population Apoptotic (%) [6]: 75% and 88% | Population Fragmented Nuclei (%) [6]: 12% and 14% | Population Healthy Nuclei (%) [6]: 66% and 51% | Population Hoechst High Intensity Objects (%) [6]: 1% and 0% | Population Membrane Permeable-Phenotype (%) [6]: 11% and 1% | Population Mitochondria Different-Phenotype (%) [6]: 40% and 47% | Population Mitotic Cells (%) [6]: 24% and 11% | Population Normal (%) [6]: 98% and 100% | Population Pyknosed Nuclei (%) [6]: 21% and 34% | Population Tubulin-Different-Phenotype (%) [6]: 84% and 69% | Total Cell Count [6]: 196

CCn1c(-c2nonc2N)nc2cncc(C(=O)N3CC[C@H](N)C3)c21.Cl
Population Apoptotic (%) [1]: 33% and 45% | Population Fragmented Nuclei (%) [1]: 6% and 11% | Population Healthy Nuclei (%) [1]: 73% and 74% | Population Hoechst High Intensity Objects (%) [1]: 0% | Population Membrane Permeable-Phenotype (%) [1]: 6% and 1% | Population Mitochondria Different-Phenotype (%) [1]: 0% and 1% | Population Mitotic Cells (%) [1]: 66% and 54% | Population Normal (%) [1]: 100% | Population Pyknosed Nuclei (%) [1]: 19% and 13% | Population Tubulin-Different-Phenotype (%) [1]: 2% and 4% | Total Cell Count [1]: 202 and 240 | Population Apoptotic (%) [2]: 9% and 19% | Population Fragmented Nuclei (%) [2]: 6% and 12% | Population Healthy Nuclei (%) [2]: 65% and 67% | Population Hoechst High Intensity Objects (%) [2]: 0% | Population Membrane Permeable-Phenotype (%) [2]: 3% and 1% | Population Mitochondria Different-Phenotype (%) [2]: 1% and 2% | Population Mitotic Cells (%) [2]: 90% and 80% | Population Normal (%) [2]: 99% and 100% | Population Pyknosed Nuclei (%) [2]: 28% and 20% | Population Tubulin-Different-Phenotype (%) [2]: 11% and 6% | Total Cell Count [2]: 196 and 295 | Population Apoptotic (%) [3]: 50% and 69% | Population Fragmented Nuclei (%) [3]: 4% and 10% | Population Healthy Nuclei (%) [3]: 83% and 78% | Population Hoechst High Intensity Objects (%) [3]: 0% | Population Membrane Permeable-Phenotype (%) [3]: 4% and 2% | Population Mitochondria Different-Phenotype (%) [3]: 0% | Population Mitotic Cells (%) [3]: 50% and 30% | Population Normal (%) [3]: 100% | Population Pyknosed Nuclei (%) [3]: 11% | Population Tubulin-Different-Phenotype (%) [3]: 2% and 5% | Total Cell Count [3]: 191 and 224 | Population Apoptotic (%) [4]: 23% | Population Fragmented Nuclei (%) [4]: 8% and 10% | Population Healthy Nuclei (%) [4]: 76% and 77% | Population Hoechst High Intensity Objects (%) [4]: 0% | Population Membrane Permeable-Phenotype (%) [4]: 2% and 0% | Population Mitochondria Different-Phenotype (%) [4]: 4% and 2% | Population Mitotic Cells (%) [4]: 76% | Population Normal (%) [4]: 100% | Population Pyknosed Nuclei (%) [4]: 15% and 11% | Population Tubulin-Different-Phenotype (%) [4]: 10% and 3% | Total Cell Count [4]: 196 and 266 | Population Apoptotic (%) [5]: 86% and 66% | Population Fragmented Nuclei (%) [5]: 6% and 10% | Population Healthy Nuclei (%) [5]: 85% | Population Hoechst High Intensity Objects (%) [5]: 0% | Population Membrane Permeable-Phenotype (%) [5]: 3% and 2% | Population Mitochondria Different-Phenotype (%) [5]: 0% | Population Mitotic Cells (%) [5]: 13% and 33% | Population Normal (%) [5]: 100% | Population Pyknosed Nuclei (%) [5]: 7% and 4% | Population Tubulin-Different-Phenotype (%) [5]: 1% and 3% | Total Cell Count [5]: 196 and 220 | Population Apoptotic (%) [6]: 57% and 69% | Population Fragmented Nuclei (%) [6]: 11% and 9% | Population Healthy Nuclei (%) [6]: 72% and 80% | Population Hoechst High Intensity Objects (%) [6]: 0% | Population Membrane Permeable-Phenotype (%) [6]: 2% and 1% | Population Mitochondria Different-Phenotype (%) [6]: 0% | Population Mitotic Cells (%) [6]: 42% and 30% | Population Normal (%) [6]: 100% and 99% | Population Pyknosed Nuclei (%) [6]: 15% and 9% | Population Tubulin-Different-Phenotype (%) [6]: 2% and 3% | Total Cell Count [6]: 184 and 264
